According to ChEMBL document CHEMBL4411332, “Deciphering the Role of Intramolecular Networking in Cholic Acid-Peptide Conjugates on the Lipopolysaccharide Surface in Combating Gram-Negative Bacterial Infections” (J Med Chem, 2019):
Converted amounts (≈) assume the structure as drawn. The source made the active and inactive calls. The calls are words filed in the database; no cut-off is given here.

What was measured:
Escherichia coli [1] = test: Antibacterial activity against Escherichia coli by broth dilution assay; assay type: functional
How it was run: (§1)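 MIC99 by broth-dilution assay; antibacterial and culture details are in the Supporting Information.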

Escherichia coli [2] = test: Antimicrobial activity against compound-pre-treated Escherichia coli by broth dilution assay based drug resistance development assay; assay type: functional, organism-based
How it was run: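 E. coli pre-treated with compound, then MIC₉₉ redetermined by broth-dilution assay in four replicates; reported as fold change in MIC₉₉ relative to starting value to assess resistance development.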

Cell membrane [3] = test: Binding affinity to bacterial cell membrane assessed as Ka1 by SPR assay; assay type: cell membranes; conditions: Bacteria
How it was run: (§2)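 Surface plasmon resonance of compound binding to bacterial membranes. K1, K2 and overall KA were calculated from the sensorgrams. Average of three replicates.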

Acinetobacter baumannii [4] = test: Antibacterial activity against Acinetobacter baumannii isolate 5/412 by broth dilution assay; assay type: functional
Escherichia coli [5] = test: Induction of membrane permeabilization in Escherichia coli by SYTO9-PI staining based fluorescence microscopy; assay type: organism-based; conditions: Cell membrane
Escherichia coli [6] = test: Antibiofilm activity against Escherichia coli assessed as reduction in biomass levels at 64 uM after 24 hrs by crystal violet-based assay relative to control; assay type: functional; parameters: scale not given: the % may be the effect or the level left
How it was run: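 Pre-formed E. coli biofilms treated 24 h with varying doses; biomass quantified by crystal violet staining relative to untreated. Mean ± SD of three replicates, unpaired two-tailed t-test.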

Escherichia coli [7] = test: Antibacterial activity against Escherichia coli isolate 6/23 infected in wound areas of BALB/c mouse assessed as reduction in colony forming units at 40 mg/kg dosed thrice daily for 4 days starting 6 hrs post infection and measured on day 5; assay type: functional, organism-based
Lipopolysaccharide (LPS) [8] = test: Displacement of dansyl-polymyxin B from LPS of bacterial cell membrane by fluorescence spectrophotometry; conditions: Bacteria
How it was run: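 Dansyl-polymyxin B–LPS complexes titrated with compound; rise in dansyl fluorescence from displacement measured. Mean ± SD of three replicates, unpaired two-tailed t-test.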

Escherichia coli [9] = test: Antibacterial activity against Escherichia coli isolate 9/44 by broth dilution assay; assay type: functional
Escherichia coli [10] = test: Antibacterial activity against Escherichia coli isolate 6/38 by broth dilution assay; assay type: functional
Escherichia coli [11] = test: Antibiofilm activity against Escherichia coli assessed as reduction in biomass levels after 24 hrs by SYT09-propidium iodide based confocal microscopy; assay type: functional, organism-based
How it was run: (§3)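 Treated E. coli biofilms stained with SYTO9 (all cells) and PI (dead cells) and imaged by confocal laser scanning microscopy. Biofilm thickness quantified against untreated. Mean ± SD of three replicates, unpaired two-tailed t-test.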

[12] = Selectivity index, ratio of HC50 for human RBC to MIC99 for Escherichia coli; assay type: toxicity; conditions: human red blood cells (RBC), read-out: Selectivity Index
Escherichia coli [13] = test: Antibiofilm activity against Escherichia coli isolate 6/23 exposed to compound-coated catheters assessed as reduction in colony forming units incubated for 3 days; assay type: functional, organism-based
Escherichia coli [14] = test: Antibiofilm activity against Escherichia coli assessed as reduction in colony forming units at 64 uM after 24 hrs by crystal violet-based assay relative to control; assay type: functional
Acinetobacter baumannii [15] = test: Antibacterial activity against Acinetobacter baumannii isolate 4/202 by broth dilution assay; assay type: functional
Escherichia coli [16] = test: Induction of cell morphology changes in Escherichia coli at 8 uM by TEM assay; assay type: functional, organism-based
How it was run: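 E. coli treated at 8 µM, sampled at different times and imaged by transmission electron microscopy beside untreated cells.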

Klebsiella pneumoniae [17] = test: Antibacterial activity against Klebsiella pneumoniae isolate 12823 by broth dilution assay; assay type: functional
Escherichia coli [18] = test: Induction of cell membrane disruption in Escherichia coli assessed as pore network disruption by SEM assay; assay type: functional, organism-based
Klebsiella pneumoniae [19] = test: Antibacterial activity against Klebsiella pneumoniae isolate 8/407 by broth dilution assay; assay type: functional
Escherichia coli [20] = test: Induction of membrane permeabilization in Escherichia coli at 8 uM after 30 mins DiSC2-fluorescence based assay; assay type: organism-based; conditions: Cell membrane
How it was run: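 DiSC2(5)-loaded E. coli treated at 8 µM; depolarization-driven fluorescence increase followed over time. Average of three replicates.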

Escherichia coli [21] = test: Induction of cell membrane disruption in Escherichia coli assessed as extracellular architecture disruption by SEM assay; assay type: functional, organism-based
Lipopolysaccharide (LPS) [22] = test: Binding affinity to bacterial LPS by BODIPY-LPS based fluorescence assay; conditions: Bacteria
How it was run: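 BODIPY-conjugated LPS aggregates titrated with compound; fluorescence increase from aggregate disintegration recorded. Mean ± SD of three replicates, unpaired two-tailed t-test.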

Cell membrane [23] = test: Binding affinity to bacterial cell membrane assessed as Kd1 by SPR assay; assay type: cell membranes; conditions: Bacteria; how it was run: as §2
[24] = Critical micellar concentration of the compound; assay type: physicochemical
Acinetobacter baumannii [25] = test: Antibacterial activity against Acinetobacter baumannii by broth dilution assay; assay type: functional; how it was run: as §1
[26] = Binding affinity to DPH-doped model gram negative bacterial membrane (LPS/DPPE/DMPG lipids) assessed as increase in membrane fluidity by fluorescence anisotrophy
How it was run: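 Vesicles of LPS, DPPE and DMPG doped with DPH were incubated with compound, and the change in DPH fluorescence anisotropy was recorded. Mean ± SD of three replicates, unpaired two-tailed t-test.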

Klebsiella pneumoniae [27] = test: Antibacterial activity against Klebsiella pneumoniae isolate 8/307 by broth dilution assay; assay type: functional
Escherichia coli [28] = test: Antibiofilm activity against Escherichia coli after 24 hrs by propidium iodide uptake based FACS analysis; assay type: functional, organism-based
Escherichia coli [29] = test: Antibacterial activity against Escherichia coli isolate 9/203 by broth dilution assay; assay type: functional
Escherichia coli [30] = test: Bactericidal activity against persistent form of Escherichia coli assessed as reduction in colony forming units by fluorescent based time-kill assay; assay type: functional, organism-based
Escherichia coli [31] = test: Antibacterial activity against Escherichia coli XEN 14 infected in wound areas of BALB/C mouse assessed as reduction in bacterial load at 40 mg/kg administered thrice daily for 4 days starting 6 hrs post infection and measured on day 5 by bioluminescence imaging analysis; assay type: functional, organism-based
Escherichia coli [32] = test: Antibiofilm activity against Escherichia coli isolate 6/23 infected in BALB/c mouse implanted subcutaneously with compound treated catheters followed by infection at incision site; assay type: functional, organism-based
Escherichia coli [33] = test: Antibacterial activity against Escherichia coli isolate 6/27 by broth dilution assay; assay type: functional
Klebsiella pneumoniae [34] = test: Antibacterial activity against Klebsiella pneumoniae by broth dilution assay; assay type: functional; how it was run: as §1
Escherichia coli [35] = test: Antibiofilm activity against Escherichia coli assessed as biofilm thickness after 24 hrs (reference value: >8 micrometer); assay type: functional; how it was run: as §3
Escherichia coli [36] = test: Antibacterial activity against Escherichia coli isolate 6/23 by broth dilution assay; assay type: functional
Escherichia coli [37] = test: Bactericidal activity against stationary form of Escherichia coli assessed as reduction in colony forming units by fluorescent based time-kill assay; assay type: functional, organism-based
Acinetobacter baumannii [38] = test: Antibacterial activity against Acinetobacter baumannii isolate 5/321 by broth dilution assay; assay type: functional
Cell membrane [39] = test: Binding affinity to bacterial cell membrane assessed as KA by SPR assay; assay type: cell membranes; conditions: Bacteria; how it was run: as §2
Escherichia coli [40] = test: Ratio of antimicrobial activity against Escherichia coli using 10^12 CFU/ml bacterial inoculum by broth dilution assay to antimicrobial activity against Escherichia coli by broth dilution assay; assay type: functional
How it was run: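 MIC99 against E. coli was measured by broth dilution at a range of inoculum densities up to 10¹² CFU/mL, in four replicates. Results were expressed as fold change in MIC99 relative to the standard inoculum.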

Escherichia coli [41] = test: Induction of membrane permeabilization in Escherichia coli at 32 uM by propidium iodide uptake based FACS analysis; assay type: organism-based; conditions: Cell membrane
How it was run: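 E. coli treated at 32 µM, PI-stained, and PI-positive cells counted by flow cytometry. Mean ± SD of four replicates, unpaired two-tailed t-test.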

Escherichia coli [42] = test: Bactericidal activity against Escherichia coli assessed as reduction in colony forming units at 4 times MIC99 concentration after 90 mins by fluorescent based time-kill assay
Cell membrane [43] = test: Binding affinity to bacterial cell membrane assessed as K2 by SPR assay; assay type: cell membranes; conditions: Bacteria; how it was run: as §2
Escherichia coli [44] = test: Antibiofilm activity against Escherichia coli assessed as reduction in colony forming units after 24 hrs by crystal violet-based assay; assay type: functional, organism-based
Cell membrane [45] = test: Binding affinity to bacterial cell membrane assessed as K1 by SPR assay; assay type: cell membranes; conditions: Bacteria; how it was run: as §2
Cell membrane [46] = test: Binding affinity to bacterial cell membrane assessed as Kd2 by SPR assay; assay type: cell membranes; conditions: Bacteria; how it was run: as §2
[47] = Selectivity index, ratio of IC50 for human A549 cells to MIC99 for Escherichia coli; assay type: toxicity; conditions: read-out: Selectivity Index
Acinetobacter baumannii [48] = test: Antibacterial activity against Acinetobacter baumannii isolate 4/307 by broth dilution assay; assay type: functional
Escherichia coli [49] = test: Induction of membrane permeabilization in Escherichia coli at 8 uM after 40 mins by NPN-fluorescence based assay; assay type: organism-based; conditions: Cell membrane
How it was run: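 NPN-stained E. coli incubated with compound at 8 µM; outer-membrane permeabilization followed as NPN fluorescence over time. Average of three replicates.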

Escherichia coli [50] = test: Bactericidal activity against Escherichia coli assessed as reduction in colony forming units at 1 times MIC99 concentration after 6 hrs by fluorescent based time-kill assay; assay type: functional, organism-based
Escherichia coli [51] = test: Induction of membrane permeabilization in Escherichia coli in presence of 1.9 to 1000 ug/ml LPS by propidium iodide uptake based FACS analysis; assay type: organism-based; conditions: Cell membrane
How it was run: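 E. coli was treated with compound in the presence of graded LPS and stained with propidium iodide. The percentage of PI-positive cells was measured by flow cytometry.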

Acinetobacter baumannii [52] = test: Antibacterial activity against Acinetobacter baumannii isolate 1/303 by broth dilution assay; assay type: functional
Klebsiella pneumoniae [53] = test: Antibacterial activity against Klebsiella pneumoniae isolate 7/47 by broth dilution assay; assay type: functional

Compound: CC(C)C[C@H](N)C(=O)NCC(=O)O[C@@H]1CC[C@@]2(C)[C@@H](C1)C[C@@H](OC(=O)CNC(=O)[C@@H](N)CC(C)C)[C@@H]1[C@@H]2C[C@H](OC(=O)CNC(=O)[C@@H](N)CC(C)C)[C@]2(C)[C@@H]([C@H](C)CCC(=O)OCc3ccccc3)CC[C@@H]12
- MIC99 (Escherichia coli [1]): 8 to 128 µM (≈ 8.07 to 129 µg/mL)

Compound: CC(C)[C@H](N)C(=O)NCC(=O)O[C@@H]1CC[C@@]2(C)[C@@H](C1)C[C@@H](OC(=O)CNC(=O)[C@@H](N)C(C)C)[C@@H]1[C@@H]2C[C@H](OC(=O)CNC(=O)[C@@H](N)C(C)C)[C@]2(C)[C@@H]([C@H](C)CCC(=O)OCc3ccccc3)CC[C@@H]12.Cl.Cl.Cl
- Activity (Escherichia coli [2]): Active
- K (Cell membrane [3]): 2.41 ×10⁴ /Ms
- MIC99 (Acinetobacter baumannii [4]): 4 µM
- Activity (Escherichia coli [5]): Active
- Activity (Escherichia coli [6]): 90%
- Activity (Escherichia coli [7]): Active
- inhibition (Lipopolysaccharide (LPS) [8]): Active
- MIC99 (Escherichia coli [9]): 8 µM
- MIC99 (Escherichia coli [10]): 4 µM
- Activity (Escherichia coli [11]): Active
- selectivity ratio [12]: 6 to 7
- Activity (Escherichia coli [13]): Active
- log(activity) (Escherichia coli [14]): 8
- MIC99 (Acinetobacter baumannii [15]): 8 µM
- Activity (Escherichia coli [16]): Active
- MIC99 (Klebsiella pneumoniae [17]): 8 µM
- Activity (Escherichia coli [18]): Active
- MIC99 (Klebsiella pneumoniae [19]): 8 µM
- Activity (Escherichia coli [20]): Active
- Activity (Escherichia coli [21]): Active
- Activity (Lipopolysaccharide (LPS) [22]): Active
- K (Cell membrane [23]): 6 ×10⁻² /s
- CMC [24]: > 100 µM
- MIC99 (Acinetobacter baumannii [25]): 16 µM
- Activity [26]: Active
- MIC99 (Klebsiella pneumoniae [27]): 8 µM
- Activity (Escherichia coli [28]): Active
- MIC99 (Escherichia coli [29]): 8 µM
- Activity (Escherichia coli [30]): Active
- Activity (Escherichia coli [31]): Active
- Activity (Escherichia coli [32]): Active
- MIC99 (Escherichia coli [33]): 4 µM
- MIC99 (Klebsiella pneumoniae [34]): 16 µM
- MIC99 (Escherichia coli [1]): 8 µM
- Activity (Escherichia coli [35]): 3 um
- MIC99 (Escherichia coli [36]): 8 µM
- Activity (Escherichia coli [37]): Active
- MIC99 (Acinetobacter baumannii [38]): 4 µM
- KA (Cell membrane [39]): 9.6 ×10⁷ /M
- Ratio (Escherichia coli [40]): 2
- Activity (Escherichia coli [41]): Active
- Activity (Escherichia coli [42]): Active
- K (Cell membrane [43]): 2.39 ×10² /M
- Activity (Escherichia coli [44]): Dose-dependent effect
- K (Cell membrane [45]): 4.06 ×10⁵ /M
- K (Cell membrane [46]): 4.19 ×10⁻⁵ /s
- selectivity ratio [47]: 6 to 7
- MIC99 (Acinetobacter baumannii [48]): 16 µM
- Activity (Escherichia coli [49]): Active
- Activity (Escherichia coli [50]): inactive
- Activity (Escherichia coli [51]): inactive
- MIC99 (Acinetobacter baumannii [52]): 16 µM
- MIC99 (Klebsiella pneumoniae [53]): 4 µM

Compound: C[C@H](CCC(=O)OCc1ccccc1)[C@H]1CC[C@H]2[C@@H]3[C@H](OC(=O)CNC(=O)[C@@H](N)Cc4ccccc4)C[C@@H]4C[C@H](OC(=O)CNC(=O)[C@@H](N)Cc5ccccc5)CC[C@]4(C)[C@H]3C[C@H](OC(=O)CNC(=O)[C@@H](N)Cc3ccccc3)[C@]12C
- MIC99 (Escherichia coli [1]): inactive
